From ChEMBL document CHEMBL4261490, “Exploring the links between peptoid antibacterial activity and toxicity” (Medchemcomm, 2017) come the findings set out here.

Square brackets hold non-standard residues; d marks the D form. Peptide text beside a SMILES is read from it. N(4-F-Bzl)Gly = O=C(O)CNCc1ccc(F)cc1; Gly(N-2-aminoethyl) = NCCNCC(=O)O; Nspe = C[C@H](NCC(=O)O)c1ccccc1; NhArg = N=C(N)NCCCCNCC(=O)O; Nphe = O=C(O)CNCc1ccccc1; Nlys = NCCCCNCC(=O)O

A short description of data set [1]: Cytotoxicity against human HaCaT cells assessed as reduction in cell viability pretreated for 1 hr followed by DMEM addition measured after 24 hrs by alamar blue assay. The data set is classed as cell-based. The following applies: read-out: ED50. An outline of the steps:
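HaCaT keratinocytes are grown in DMEM high glucose with 10% FBS and 1% P/S and seeded at 2x10^4 cells/well 24 h before treatment. Compound dilution series run 2–100 µM (5 mM DMSO stocks) in 50 µL for 1 h, then medium is added for 24 h at 37 °C, 5% CO2. alamarBlue is read after 1 h (Ex 540/Em 620). Triplicate, ≥2 occasions; ED50 from dose-response; amphotericin B positive control.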
(In general: The colour change of resazurin is a common sign of viable cells or microbes.)

Data set [2] can be described thus: Selectivity index, ratio of ED50 for human HaCaT cells to MIC for Escherichia coli K-12 W3110 ATCC 27325. The data set is classed as toxicity. To be noted: read-out: Selectivity Index.
A short description of data set [3]: Selectivity index, ratio of ED50 for human HaCaT cells to MIC for Pseudomonas aeruginosa PAO1 ATCC 15692. The data set is classed as toxicity. To be noted: read-out: Selectivity Index.
Data set [4] is described as follows: Selectivity index, ratio of ED50 for human HaCaT cells to MIC for Staphylococcus aureus 3R7089 strain Oxford/ATCC 9144. Type of data set: toxicity. The following applies: read-out: Selectivity Index.
Data set [5] can be described thus: Cytotoxicity against human HepG2 cells assessed as reduction in cell viability pretreated for 1 hr followed by DMEM addition measured after 24 hrs by alamar blue assay. Type of data set: cell-based. The following applies: read-out: ED50. The gist of the method: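 HepG2 cells are kept in DMEM high glucose with 10% heat-inactivated FBS and 1% P/S at 37 °C, 5% CO2, and seeded at 2x10^4 cells/well one day ahead. They are exposed to compounds (100 to 3 µM, from 5 mM DMSO stocks) in 50 µL for 1 h. Medium is then added and cells incubated 24 h. alamarBlue is read after 2 h (Ex 560/Em 600). Triplicate on ≥2 occasions; ED50 from dose-response; DMSO negative control.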

Data set [6] in a line: Selectivity index, ratio of ED50 for human HaCaT cells to MIC for Staphylococcus epidermidis clinical isolate. The data set is classed as toxicity. To be noted: read-out: Selectivity Index.
Data set [7] is described as follows: Selectivity index, ratio of ED50 for human HepG2 cells to MIC for Escherichia coli K-12 W3110 ATCC 27325. To be noted: read-out: Selectivity Index. Type of data set: toxicity.
A short description of data set [8]: Selectivity index, ratio of ED50 for human HepG2 cells to MIC for Staphylococcus epidermidis clinical isolate. The data set is classed as toxicity. To be noted: read-out: Selectivity Index.
Data set [9] can be described thus: Selectivity index, ratio of ED50 for human HepG2 cells to MIC for Staphylococcus aureus 3R7089 strain Oxford/ATCC 9144. The data set is classed as toxicity. To be noted: read-out: Selectivity Index.

For `C[C@@H](c1ccccc1)N(CC(N)=O)C(=O)CN(C(=O)CN(CCCCNC(=N)N)C(=O)CN(C(=O)CN(C(=O)CN(CCCCNC(=N)N)C(=O)CN(C(=O)CN(C(=O)CN(CCCCN)C(=O)CN(C(=O)CN(C(=O)CNCCCCN)[C@@H](C)c1ccccc1)[C@@H](C)c1ccccc1)[C@@H](C)c1ccccc1)[C@@H](C)c1ccccc1)[C@@H](C)c1ccccc1)[C@@H](C)c1ccccc1)[C@@H](C)c1ccccc1` (H-[Nlys][Nspe][Nspe][Nlys][Nspe][Nspe][NhArg][Nspe][Nspe][NhArg][Nspe][Nspe]-NH2), in data set [1], the CC50 at 24 h is above 100 µM. Also, the selectivity ratio in data set [2] was 6; in data set [3] it was 3; in data set [4], 6.

As to `NCCNCC(=O)N(CC(=O)N(CC(=O)N(CCN)CC(=O)N(CC(=O)N(CC(=O)N(CCN)CC(=O)N(CC(=O)N(CC(=O)N(CCN)CC(=O)N(CC(=O)N(CC(N)=O)Cc1ccccc1)Cc1ccccc1)Cc1ccccc1)Cc1ccccc1)Cc1ccccc1)Cc1ccccc1)Cc1ccccc1)Cc1ccccc1` (H-[Gly(N-2-aminoethyl)][Nphe][Nphe][Gly(N-2-aminoethyl)][Nphe][Nphe][Gly(N-2-aminoethyl)][Nphe][Nphe][Gly(N-2-aminoethyl)][Nphe][Nphe]-NH2), the CC50 at 24 h in data set [1] and in [5] was above 100 µM in each case. In addition, the selectivity ratio in data set [2] was 8; in data set [6], 17; in data set [7] it was 8; in [8], 17.

For the compound `NCCCCNCC(=O)N(CC(=O)N(CC(=O)N(CCCCN)CC(=O)N(CC(=O)N(CC(=O)N(CCCCN)CC(=O)N(CC(=O)N(CC(=O)N(CCCCN)CC(=O)N(CC(=O)N(CC(N)=O)Cc1ccccc1)Cc1ccccc1)Cc1ccccc1)Cc1ccccc1)Cc1ccccc1)Cc1ccccc1)Cc1ccccc1)Cc1ccccc1` (H-[Nlys][Nphe][Nphe][Nlys][Nphe][Nphe][Nlys][Nphe][Nphe][Nlys][Nphe][Nphe]-NH2), the CC50 at 24 h in [5] is above 100 µM. The selectivity ratio in [2] came to 3; in [4], 12; in data set [6], 18; in [7], 8; in data set [9], 33; in data set [8] it was 50.

In the case of `NCCCCNCC(=O)N(CC(=O)N(CC(=O)N(CCCCN)CC(=O)N(CC(=O)N(CC(=O)N(CCCCN)CC(=O)N(CC(=O)N(CC(N)=O)Cc1ccc(F)cc1)Cc1ccc(F)cc1)Cc1ccc(F)cc1)Cc1ccc(F)cc1)Cc1ccc(F)cc1)Cc1ccc(F)cc1` (H-[Nlys][N(4-F-Bzl)Gly][N(4-F-Bzl)Gly][Nlys][N(4-F-Bzl)Gly][N(4-F-Bzl)Gly][Nlys][N(4-F-Bzl)Gly][N(4-F-Bzl)Gly]-NH2), the CC50 at 24 h in [1] was above 100 µM. In addition, the selectivity ratio in [2] is 6; in data set [4] it was 33; in data set [6], 33; in data set [7], 3; in data set [9] it was 15; in data set [8] it was 15.

In the case of `N=C(N)NCCCCNCC(=O)N(CC(=O)N(CC(=O)N(CCCCNC(=N)N)CC(=O)N(CC(=O)N(CC(=O)N(CCCCNC(=N)N)CC(=O)N(CC(=O)N(CC(=O)N(CCCCNC(=N)N)CC(=O)N(CC(=O)N(CC(N)=O)Cc1ccccc1)Cc1ccccc1)Cc1ccccc1)Cc1ccccc1)Cc1ccccc1)Cc1ccccc1)Cc1ccccc1)Cc1ccccc1` (H-[NhArg][Nphe][Nphe][NhArg][Nphe][Nphe][NhArg][Nphe][Nphe][NhArg][Nphe][Nphe]-NH2), the CC50 at 24 h in data set [1] is above 100 µM. Moreover, the selectivity ratio was 17 in [2], 4 in [3] and 50 in data set [6].
